Results as given in ChEMBL document CHEMBL1137618, “Synthesis and structure-activity relationship studies of 3,6-diazabicyclo[3.2.0]heptanes as novel alpha4beta2 nicotinic acetylcholine receptor selective agonists” (J Med Chem, 2007).
pEC50, pKi: −log10 of the molar value.

How the values were obtained:
[1] = molecular target: T1, Neuronal acetylcholine receptor; alpha4/beta2 (Homo sapiens, UniProt P17787+P43681); assay: Agonist activity at recombinant human alpha-4-beta-2 nAChR expressed in HEK293 cells assessed as induction of calcium influx by FLIPR assay relative to nicotine; assay type: functional, cell-based
Method in brief: (§1)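 HEK-293 lines stably expressing human α4β2 or α3β4 nAChR, grown 24-48 h at 37 °C on poly-D-lysine in DMEM/10% FBS. Loaded with 2-4 µM Fluo-4 AM for ~0.75-1 h at room temperature in the dark, in NMDG Ringer pH 7.4. Serial log dilutions added, then peak calcium fluorescence read on FLIPR after buffer-blank subtraction.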

[2] = molecular target: T2, Neuronal acetylcholine receptor; alpha3/beta4 (Homo sapiens, UniProt P30926+P32297); assay: Agonist activity at recombinant human alpha-3-beta-4 nAChR expressed in HEK293 cells assessed as induction of calcium influx by FLIPR assay; assay type: functional, cell-based; conditions: for pEC50: read-out: EC50; for EC50: read-out: Log EC50 (converted)
[3] = molecular target: T2, Neuronal acetylcholine receptor; alpha3/beta4; assay: Agonist activity at recombinant human alpha3beta4 nAChR expressed in HEK293 cells assessed as induction of calcium influx by FLIPR assay relative to nicotine; assay type: functional, cell-based; method in brief: as §1
[4] = Displacement of [3H]cytisine from neuronal nicotinic acetylcholine receptor in rat brain membrane; assay type: cell membranes
[5] = molecular target: T1, Neuronal acetylcholine receptor; alpha4/beta2; assay: Agonist activity at recombinant human alpha-4-beta-2 nAChR expressed in HEK293 cells assessed as induction of calcium influx by FLIPR assay; assay type: functional, cell-based; conditions: for pEC50: read-out: EC50; for EC50: read-out: Log EC50 (converted)

T2 sequence (P30926 whole entry): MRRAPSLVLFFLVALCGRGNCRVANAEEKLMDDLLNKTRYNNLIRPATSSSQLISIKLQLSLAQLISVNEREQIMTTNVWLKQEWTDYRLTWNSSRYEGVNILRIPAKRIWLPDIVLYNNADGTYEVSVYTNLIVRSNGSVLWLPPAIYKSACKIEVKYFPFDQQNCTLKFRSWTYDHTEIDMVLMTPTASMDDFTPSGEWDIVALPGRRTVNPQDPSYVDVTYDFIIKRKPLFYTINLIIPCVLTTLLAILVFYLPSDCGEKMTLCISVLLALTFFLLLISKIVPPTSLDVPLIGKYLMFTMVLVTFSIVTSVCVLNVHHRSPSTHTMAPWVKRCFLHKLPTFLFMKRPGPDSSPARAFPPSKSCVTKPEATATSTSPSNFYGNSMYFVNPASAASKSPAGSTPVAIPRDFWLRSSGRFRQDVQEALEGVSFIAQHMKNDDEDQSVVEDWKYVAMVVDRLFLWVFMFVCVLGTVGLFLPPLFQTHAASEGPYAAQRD
T2 sequence (P32297 whole entry): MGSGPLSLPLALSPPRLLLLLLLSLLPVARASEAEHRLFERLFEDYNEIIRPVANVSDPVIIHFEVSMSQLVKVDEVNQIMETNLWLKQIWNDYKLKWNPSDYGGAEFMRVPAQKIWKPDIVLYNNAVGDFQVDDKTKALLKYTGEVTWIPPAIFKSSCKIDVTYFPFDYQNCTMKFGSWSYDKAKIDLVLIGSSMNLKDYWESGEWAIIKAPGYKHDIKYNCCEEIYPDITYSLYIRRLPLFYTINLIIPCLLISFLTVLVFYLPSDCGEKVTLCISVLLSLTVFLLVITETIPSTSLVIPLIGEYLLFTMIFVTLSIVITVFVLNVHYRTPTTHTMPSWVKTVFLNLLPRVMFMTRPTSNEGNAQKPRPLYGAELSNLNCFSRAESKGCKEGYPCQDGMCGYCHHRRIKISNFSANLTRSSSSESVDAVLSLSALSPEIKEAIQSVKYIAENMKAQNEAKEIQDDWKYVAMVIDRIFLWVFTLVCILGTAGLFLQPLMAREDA
T1 sequence (P17787 whole entry): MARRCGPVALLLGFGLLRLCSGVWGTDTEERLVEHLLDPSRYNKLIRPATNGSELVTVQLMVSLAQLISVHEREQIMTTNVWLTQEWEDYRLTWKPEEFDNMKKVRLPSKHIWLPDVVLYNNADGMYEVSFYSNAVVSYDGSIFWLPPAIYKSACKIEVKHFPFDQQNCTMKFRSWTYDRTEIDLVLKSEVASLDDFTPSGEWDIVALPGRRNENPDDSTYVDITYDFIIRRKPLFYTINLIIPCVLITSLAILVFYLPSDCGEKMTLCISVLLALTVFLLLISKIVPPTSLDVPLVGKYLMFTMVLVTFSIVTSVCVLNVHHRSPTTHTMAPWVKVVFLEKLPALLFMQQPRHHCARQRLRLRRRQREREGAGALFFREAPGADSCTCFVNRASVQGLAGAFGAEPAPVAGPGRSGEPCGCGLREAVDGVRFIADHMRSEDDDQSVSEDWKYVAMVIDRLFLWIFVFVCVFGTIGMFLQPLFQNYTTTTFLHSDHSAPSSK
T1 sequence (P43681 whole entry): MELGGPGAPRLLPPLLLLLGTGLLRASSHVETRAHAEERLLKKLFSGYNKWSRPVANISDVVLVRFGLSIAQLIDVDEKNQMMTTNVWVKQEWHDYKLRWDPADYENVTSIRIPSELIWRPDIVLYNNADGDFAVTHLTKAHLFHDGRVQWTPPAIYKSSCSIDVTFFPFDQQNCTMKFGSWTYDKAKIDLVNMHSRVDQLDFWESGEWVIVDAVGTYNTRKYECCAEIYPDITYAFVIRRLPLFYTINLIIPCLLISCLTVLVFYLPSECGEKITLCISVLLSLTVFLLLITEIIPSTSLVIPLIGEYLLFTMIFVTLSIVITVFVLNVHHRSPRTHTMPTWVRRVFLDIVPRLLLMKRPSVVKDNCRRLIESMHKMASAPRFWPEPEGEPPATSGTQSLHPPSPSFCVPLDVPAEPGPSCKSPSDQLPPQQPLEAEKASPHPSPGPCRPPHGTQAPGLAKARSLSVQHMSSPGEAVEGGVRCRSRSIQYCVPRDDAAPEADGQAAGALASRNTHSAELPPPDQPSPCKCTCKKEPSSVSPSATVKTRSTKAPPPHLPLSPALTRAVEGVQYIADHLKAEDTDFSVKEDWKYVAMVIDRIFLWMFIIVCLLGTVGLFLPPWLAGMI

Clc1cc(N2C[C@@H]3CN[C@@H]3C2)cnc1Cl [SOFINICLINE]
Activity [1]: 110%
pEC50 [2]: 5.82
Activity [3]: 92%
pKi [4]: 9.52
Log Ki [4]: -9.53
pEC50 [5]: 6.40

N#Cc1cc(N2C[C@@H]3CN[C@@H]3C2)cnc1Br
Activity [1]: 146%
pEC50 [2]: 6.22
Activity [3]: 91%
pKi [4]: 9.52
Log Ki [4]: -9.51
pEC50 [5]: 6.10

N#Cc1cc(N2C[C@H]3CNC[C@H]32)cnc1Br
Activity [1]: 100%
pEC50 [2]: 5.70
Activity [3]: 95%
pKi [4]: 9.52
Log Ki [4]: -9.6
pEC50 [5]: 6.40
EC50 [5]: 324 nM

COc1cncc(N2C[C@H]3CNC[C@H]32)c1
Activity [1]: 90%
pEC50 [2]: 4.59
Activity [3]: 72%
pKi [4]: 9.10
Log Ki [4]: -9.12
pEC50 [5]: 5.44
EC50 [5]: 3390 nM

Cc1cc(N2C[C@@H]3CNC[C@@H]32)cnc1C
Activity [1]: 83%
pEC50 [2]: 4.91
EC50 [2]: 12 µM
Activity [3]: 78%
pKi [4]: 8.51
Log Ki [4]: -8.51
pEC50 [5]: 5.82

Cc1cc(N2C[C@H]3CN[C@H]3C2)cnc1C
Activity [1]: 124%
pEC50 [2]: 5.48
Activity [3]: 96%
pKi [4]: 9.52
Log Ki [4]: -9.59
pEC50 [5]: 6.70

c1cncc(N2C[C@H]3CN[C@H]3C2)c1
Activity [1]: 181%
pEC50 [2]: 5.22
EC50 [2]: 0.603 µM
Activity [3]: 119%
pKi [4]: 10.00
Log Ki [4]: -9.96
pEC50 [5]: 6.52

Brc1cc(N2C[C@H]3CNC[C@H]32)cnc1Br
Activity [1]: 131%
pEC50 [2]: 5.96
Activity [3]: 94%
pKi [4]: 9.30
Log Ki [4]: -9.35
pEC50 [5]: 5.16
EC50 [5]: 676 nM

NC(=O)c1cc(N2C[C@H]3CNC[C@H]32)cnc1Br
Activity [1]: 155%
pEC50 [2]: 4.67
EC50 [2]: 20.9 µM
Activity [3]: 88%
pKi [4]: 8.19
Log Ki [4]: -8.19
pEC50 [5]: 5.96

c1cncc(N2C[C@H]3CNC[C@H]32)c1
Activity [1]: 116%
pEC50 [2]: 5.53
EC50 [2]: 29.5 µM
Activity [3]: 62%
pKi [4]: 8.89
Log Ki [4]: -8.88
pEC50 [5]: 5.72
EC50 [5]: 1820 nM

Cc1cncc(N2C[C@@H]3CN[C@@H]3C2)c1
Activity [1]: 76%
pEC50 [2]: 5.10
EC50 [2]: 33.1 µM
Activity [3]: 74%
pKi [4]: 8.60
Log Ki [4]: -8.61
pEC50 [5]: 4.40
EC50 [5]: 30900 nM

Cc1cc(N2C[C@@H]3CN[C@@H]3C2)cnc1Cl
Activity [1]: 134%
pEC50 [2]: 6.15
Activity [3]: 100%
pKi [4]: 10.10
Log Ki [4]: -10.1
pEC50 [5]: 6.52

COc1cc(N2C[C@H]3CNC[C@H]32)cnc1Br
Activity [1]: 118%
pEC50 [2]: 5.74
Activity [3]: 94%
pKi [4]: 9.70
Log Ki [4]: -9.68
pEC50 [5]: 6.05

N#Cc1cncc(N2C[C@@H]3CNC[C@@H]32)c1
Activity [1]: 34%
pEC50 [2]: 4.86
EC50 [2]: 12.3 µM
Activity [3]: 47%
pKi [4]: 9.05
Log Ki [4]: -9.07
pEC50 [5]: 4.94
EC50 [5]: 9120 nM

C#Cc1cncc(N2C[C@@H]3CNC[C@@H]32)c1
Activity [1]: 45%
pEC50 [2]: 4.48
EC50 [2]: 13.2 µM
Activity [3]: 33%
pKi [4]: 9.22
Log Ki [4]: -9.21
pEC50 [5]: 4.69
EC50 [5]: 13500 nM

Clc1ccc(N2C[C@@H]3CNC[C@@H]32)cn1
Activity [1]: 107%
pEC50 [2]: 5.92
Activity [3]: 94%
pKi [4]: 8.89
Log Ki [4]: -8.9
pEC50 [5]: 6.52

Clc1ccc(N2C[C@H]3CNC[C@H]32)cn1
Activity [1]: 127%
pEC50 [2]: 5.96
Activity [3]: 104%
pKi [4]: 8.92
Log Ki [4]: -8.91
pEC50 [5]: 6.22
EC50 [5]: 537 nM

Cc1cc(N2C[C@H]3CNC[C@H]32)cnc1Cl
Activity [1]: 133%
pEC50 [2]: 6.22
Activity [3]: 97%
pKi [4]: 9.70
Log Ki [4]: -9.7
pEC50 [5]: 6.70
EC50 [5]: 229 nM

Cc1cc(N2C[C@H]3CNC[C@H]32)cnc1C
Activity [1]: 85%
pEC50 [2]: 5.38
Activity [3]: 86%
pKi [4]: 8.10
Log Ki [4]: -8.1
pEC50 [5]: 5.68

Clc1cc(N2C[C@H]3CNC[C@H]32)cnc1Cl
Activity [1]: 117%
pEC50 [2]: 6.00
Activity [3]: 92%
pKi [4]: 9.52
Log Ki [4]: -9.55
pEC50 [5]: 6.52
EC50 [5]: 263 nM

Clc1cncc(N2C[C@H]3CNC[C@H]32)c1
Activity [1]: 88%
pEC50 [2]: 4.64
Activity [3]: 81%
pKi [4]: 8.52
Log Ki [4]: -8.53
pEC50 [5]: 5.09
EC50 [5]: 7240 nM

Clc1cc(N2C[C@@H]3CNC[C@@H]32)cnc1Cl
Activity [1]: 110%
pEC50 [2]: 5.59
Activity [3]: 87%
pKi [4]: 8.92
Log Ki [4]: -8.93
pEC50 [5]: 6.05

COc1cncc(N2C[C@H]3CN[C@H]3C2)c1
Activity [1]: 130%
pEC50 [2]: 6.00
Activity [3]: 99%
pKi [4]: 10.00
Log Ki [4]: -9.96
pEC50 [5]: 6.00
